Among the data in ChEMBL document CHEMBL4043303, “Development of Novel Melanocortin Receptor Agonists Based on the Cyclic Peptide Framework of Sunflower Trypsin Inhibitor-1” (J Med Chem, 2018) are inhibition, Activity and solubility values, retold here.

Active and inactive are the calls of the source. No cut-off for these calls is given here. Where a SMILES comes first, the peptide text is derived from it. Bridges are numbered along the chain shown (N, C = ends). [ ]: non-standard residue; d: D form. NMeW = CN[C@@H](Cc1c[nH]c2ccccc12)C(=O)O

Data set [1] concerns the target T1, Melanocyte-stimulating hormone receptor (Homo sapiens, UniProt Q01726). Nature of the data set: Displacement of [125I]-NDP-alpha-MSH from human MC1R LBD expressed in HEK293 cell membranes incubated for 16 to 23 hrs in dark by scintillation proximity assay. On the set-up: concentration or dose not given beside the values. Particulars: concentration not given here. Background: In a radioligand displacement assay an active substance lowers the binding of a labelled ligand.

Data set [2] has as its target T1, Melanocyte-stimulating hormone receptor. Description: Agonist activity at human MC1R expressed in low doxycyclin-treated HEK293 cell membranes assessed as increase in cAMP production after 45 mins by HTRF method. It counts as functional, cell-based. A general note: Changes in cAMP serve as a functional read-out for many G protein-coupled receptors.
The target in data set [3] is T2, Melanocortin receptor 4 (Homo sapiens, UniProt P32245). Nature of the data set: Agonist activity at human MC4R expressed in high doxycyclin-treated HEK293 cell membranes assessed as increase in cAMP production after 15 mins by HTRF method. It counts as functional, cell-based. Put shortly: (§1)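 T-REx-293 cells stably expressing doxycycline-inducible human MC1R, MC3R or MC4R; expression induced 24 h with 0.1 ng/mL (low) or 10 ng/mL (high, MC4R only) doxycycline. 1000 cells/well in HBSS, 20 mM HEPES pH 7.4, 0.1% BSA, 1 mM IBMX; stimulated at 37 °C. Time-resolved FRET cAMP read-out normalized to NDP-α-MSH maximum.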
T2 sequence (P32245 whole entry): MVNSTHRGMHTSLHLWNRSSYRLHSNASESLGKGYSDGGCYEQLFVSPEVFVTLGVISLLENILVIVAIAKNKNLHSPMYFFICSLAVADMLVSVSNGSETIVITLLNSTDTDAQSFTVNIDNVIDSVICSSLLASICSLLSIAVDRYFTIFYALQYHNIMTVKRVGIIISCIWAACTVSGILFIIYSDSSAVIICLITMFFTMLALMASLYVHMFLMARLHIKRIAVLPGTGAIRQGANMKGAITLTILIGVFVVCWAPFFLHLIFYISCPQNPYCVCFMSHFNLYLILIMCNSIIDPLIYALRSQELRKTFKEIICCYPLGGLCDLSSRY

In data set [4] the target is T3, Melanocortin receptor 3 (Homo sapiens, UniProt P41968). Nature of the data set: Displacement of [125I]-NDP-alpha-MSH from human MC3R LBD expressed in HEK293 cell membranes incubated for 16 to 23 hrs in dark by scintillation proximity assay. Further details: concentration or dose not given beside the values. Conditions: concentration not given here.
T3 sequence (P41968 whole entry, the tested form may be a part): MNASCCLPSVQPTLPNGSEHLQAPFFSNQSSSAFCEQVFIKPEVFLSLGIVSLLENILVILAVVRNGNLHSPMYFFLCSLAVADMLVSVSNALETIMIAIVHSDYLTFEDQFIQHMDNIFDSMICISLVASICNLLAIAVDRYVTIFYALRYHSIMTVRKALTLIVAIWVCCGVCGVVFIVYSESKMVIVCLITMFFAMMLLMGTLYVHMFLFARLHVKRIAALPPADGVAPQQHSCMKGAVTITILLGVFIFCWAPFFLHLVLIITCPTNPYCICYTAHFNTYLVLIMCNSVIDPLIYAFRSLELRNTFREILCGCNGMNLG
The target of data set [5] is T2, Melanocortin receptor 4. Description: Displacement of [125I]-NDP-alpha-MSH from human MC4R LBD expressed in HEK293 cell membranes incubated for 16 to 23 hrs in dark by scintillation proximity assay. On the set-up: concentration or dose not given beside the values. Conditions: concentration not given here.
For a further data set, the target named is Melanocortin receptor 5 (Homo sapiens, UniProt P33032). Description: Displacement of [125I]-NDP-alpha-MSH from human MC5R LBD expressed in HEK293 cell membranes incubated for 16 to 23 hrs in dark by scintillation proximity assay. Conditions: concentration not given here. On the set-up: concentration or dose not given beside the values.
Sequence of Melanocortin receptor 5 (P33032 whole entry, the tested form may be a part): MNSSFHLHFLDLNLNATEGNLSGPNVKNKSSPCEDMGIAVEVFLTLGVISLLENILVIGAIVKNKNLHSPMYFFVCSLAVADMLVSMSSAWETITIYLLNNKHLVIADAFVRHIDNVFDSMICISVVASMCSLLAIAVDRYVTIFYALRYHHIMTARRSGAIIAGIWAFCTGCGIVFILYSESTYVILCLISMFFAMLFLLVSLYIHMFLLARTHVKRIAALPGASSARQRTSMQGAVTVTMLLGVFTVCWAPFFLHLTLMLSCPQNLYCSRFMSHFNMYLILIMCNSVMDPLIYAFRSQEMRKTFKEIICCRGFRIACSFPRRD
For data set [6], the target named is T3, Melanocortin receptor 3. Description: Agonist activity at human MC3R expressed in low doxycyclin-treated HEK293 cell membranes assessed as increase in cAMP production after 45 mins by HTRF method. The class given is functional, cell-based. Further details: concentration or dose not given beside the values. Put shortly: as §1
Data set [7] concerns the target T2, Melanocortin receptor 4. Description: Agonist activity at human MC4R expressed in low doxycyclin-treated HEK293 cell membranes assessed as increase in cAMP production up to 100 uM after 45 mins by HTRF method. It counts as functional, cell-based. In outline: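 Stable T-REx-293 clones (Zeocin-selected, human receptor cDNA in pcDNA4/TO), receptor expression induced with 0.1 ng/mL doxycycline for 24 h. 1000 cells/well in HBSS with Ca2+/Mg2+, 20 mM HEPES pH 7.4, 0.1% BSA. Stimulation for 45 min at 37 °C with 1 mM IBMX. cAMP read by LANCE HTRF (665/615 nm).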

Data set [8] is described as follows: Solubility of the compound in water at 1 mM. Particulars: buffer, 1000 µM. It counts as physicochemical.
Data set [9] has as its target T2, Melanocortin receptor 4. Nature of the data set: Agonist activity at human MC4R expressed in low doxycyclin-treated HEK293 cell membranes assessed as increase in cAMP production after 45 mins by HTRF method. The class given is functional, cell-based. In outline:
as §1

The species named for a further data set is Bos taurus. Description: Inhibition of bovine trypsin at 5 uM using Boc-QAR-pNA as substrate preincubated for 1 hr followed by substrate addition measured every 30 secs for 300 secs by […].

T1 sequence (Q01726 whole entry, looked up, the tested form may be a part): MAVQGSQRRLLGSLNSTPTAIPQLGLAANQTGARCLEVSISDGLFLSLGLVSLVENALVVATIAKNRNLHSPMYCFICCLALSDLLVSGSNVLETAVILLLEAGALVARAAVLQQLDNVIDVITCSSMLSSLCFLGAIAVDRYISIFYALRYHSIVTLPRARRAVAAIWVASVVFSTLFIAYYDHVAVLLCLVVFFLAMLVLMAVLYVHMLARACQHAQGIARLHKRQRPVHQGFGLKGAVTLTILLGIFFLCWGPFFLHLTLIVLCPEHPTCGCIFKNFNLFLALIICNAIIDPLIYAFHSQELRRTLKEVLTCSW

By inhibition is commonly meant the relative decrease from the control value, in per cent. `CC[C@H](C)[C@@H]1NC(=O)[C@@H]2CCCN2C(=O)[C@H](Cc2c[nH]c3ccccc23)N(C)C(=O)[C@H](CCCNC(=N)N)NC(=O)[C@@H](Cc2ccccc2)NC(=O)[C@H](Cc2cnc[nH]2)N(C)C(=O)[C@H]([C@@H](C)O)NC(=O)[C@@H]2CSSC[C@H](NC1=O)C(=O)N[C@@H](Cc1ccccc1)C(=O)N1CCC[C@H]1C(=O)N[C@@H](CC(=O)O)C(=O)NCC(=O)N[C@@H](CCCNC(=N)N)C(=O)N2`: the inhibition (in data set [1]; at Melanocortin receptor 3 [4]; on Melanocortin receptor 4 [5]; at Melanocortin receptor 5) was 100% throughout. The Activity (in data set [2]; on Melanocortin receptor 4 [3]; at Melanocortin receptor 3 [6]) was 100% throughout. Besides, the outcome on Melanocortin receptor 4 [7] was inactive. Also, the solubility result in data set [8] is on record as “Soluble”.
For `CC[C@H](C)[C@@H]1NC(=O)[C@@H]2CCCN2C(=O)[C@@H]2CCCN2C(=O)[C@H]([C@@H](C)CC)NC(=O)[C@H](CO)NC(=O)[C@H](C)NC(=O)[C@H]([C@H](C)O)NC(=O)[C@@H]2CSSC[C@H](NC1=O)C(=O)N[C@@H](Cc1cnc[nH]1)C(=O)N[C@H](Cc1ccccc1)C(=O)N(C)[C@@H](CCCNC(=N)N)C(=O)N[C@@H](Cc1c[nH]c3ccccc13)C(=O)N[C@@H](CCCNC(=N)N)C(=O)N2`, the inhibition (in [1]; on Melanocortin receptor 3 [4]; at Melanocortin receptor 4 [5]; on Melanocortin receptor 5) was 100% in each case. Moreover, the Activity (in data set [2]; at Melanocortin receptor 4 [3]; on Melanocortin receptor 4 [9]; on Melanocortin receptor 3 [6]) was 100% in each case. Moreover, the inhibition result in the data set listed under Bos taurus is “Active”.
In the case of `CC[C@H](C)[C@@H]1NC(=O)[C@@H]2CCCN2C(=O)[C@H](Cc2c[nH]c3ccccc23)NC(=O)[C@H](CCCNC(=N)N)NC(=O)[C@@H](Cc2ccccc2)NC(=O)[C@H](Cc2cnc[nH]2)NC(=O)[C@H]([C@@H](C)O)NC(=O)[C@@H]2CSSC[C@H](NC1=O)C(=O)N[C@@H](Cc1ccccc1)C(=O)N1CCC[C@H]1C(=O)N[C@@H](CC(=O)O)C(=O)NCC(=O)N[C@@H](CCCNC(=N)N)C(=O)N2`, the inhibition (in data set [1]; on Melanocortin receptor 3 [4]; at Melanocortin receptor 4 [5]; on Melanocortin receptor 5) was 100% each time. For the same compound, the Activity (in [2]; on Melanocortin receptor 4 [3]; on Melanocortin receptor 4 [9]; on Melanocortin receptor 3 [6]) was 100% each time. Moreover, the solubility result in data set [8] is listed as “Soluble”.
As for `CC[C@H](C)[C@@H]1NC(=O)[C@@H]2CCCN2C(=O)[C@H](Cc2c[nH]c3ccccc23)NC(=O)[C@H](CCCNC(=N)N)N(C)C(=O)[C@@H](Cc2ccccc2)NC(=O)[C@H](Cc2cnc[nH]2)NC(=O)[C@H]([C@@H](C)O)NC(=O)[C@@H]2CSSC[C@H](NC1=O)C(=O)N[C@@H](Cc1ccccc1)C(=O)N1CCC[C@H]1C(=O)N[C@@H](CC(=O)O)C(=O)NCC(=O)N[C@@H](CCCNC(=N)N)C(=O)N2`, the inhibition (in data set [1]; on Melanocortin receptor 3 [4]; on Melanocortin receptor 4 [5]; on Melanocortin receptor 5) was 100% throughout. Further, the Activity (in [2]; on Melanocortin receptor 4 [3]; at Melanocortin receptor 4 [9]; at Melanocortin receptor 3 [6]) was 100% each time. Further, the solubility entry in data set [8] was “Soluble”.
As for `CC[C@H](C)[C@@H]1NC(=O)[C@@H]2CCCN2C(=O)[C@H](Cc2c[nH]c3ccccc23)N(C)C(=O)[C@H](CCCNC(=N)N)N(C)C(=O)[C@@H](Cc2ccccc2)NC(=O)[C@H](Cc2cnc[nH]2)NC(=O)[C@H]([C@@H](C)O)NC(=O)[C@@H]2CSSC[C@H](NC1=O)C(=O)N[C@@H](Cc1ccccc1)C(=O)N1CCC[C@H]1C(=O)N[C@@H](CC(=O)O)C(=O)NCC(=O)N[C@@H](CCCNC(=N)N)C(=O)N2`, the inhibition (in data set [1]; at Melanocortin receptor 3 [4]; on Melanocortin receptor 4 [5]; on Melanocortin receptor 5) was 100% throughout. The Activity (in data set [2]; on Melanocortin receptor 4 [3]; on Melanocortin receptor 4 [9]; on Melanocortin receptor 3 [6]) was 100% in each case. Besides, in [8], the solubility entry was “Soluble”.
Consider `CC[C@H](C)[C@@H]1NC(=O)[C@@H]2CCCN2C(=O)[C@@H]2CCCN2C(=O)[C@H]([C@@H](C)CC)NC(=O)[C@H](CO)NC(=O)[C@H](C)NC(=O)[C@H]([C@H](C)O)NC(=O)[C@@H]2CSSC[C@H](NC1=O)C(=O)N[C@@H](Cc1cnc[nH]1)C(=O)N[C@H](Cc1ccccc1)C(=O)N(C)[C@@H](CCCNC(=N)N)C(=O)N(C)[C@@H](Cc1c[nH]c3ccccc13)C(=O)N[C@@H](CCCNC(=N)N)C(=O)N2`, for which the inhibition (in data set [1]; at Melanocortin receptor 3 [4]; at Melanocortin receptor 4 [5]; at Melanocortin receptor 5) was 100% throughout. In addition, the Activity (in data set [2]; on Melanocortin receptor 4 [3]; at Melanocortin receptor 4 [9]; at Melanocortin receptor 3 [6]) was 100% in each case. In addition, the inhibition entry in the data set filed under Bos taurus was “Active”.
`CC[C@H](C)[C@@H]1NC(=O)[C@@H]2CCCN2C(=O)[C@H](Cc2c[nH]c3ccccc23)N(C)C(=O)[C@H](CCCNC(=N)N)NC(=O)[C@@H](Cc2ccccc2)NC(=O)[C@H](Cc2cnc[nH]2)NC(=O)[C@H]([C@@H](C)O)NC(=O)[C@@H]2CSSC[C@H](NC1=O)C(=O)N[C@@H](Cc1ccccc1)C(=O)N1CCC[C@H]1C(=O)N[C@@H](CC(=O)O)C(=O)NCC(=O)N[C@@H](CCCNC(=N)N)C(=O)N2` (cyclo(CFPDGRCTH[dF]R[NMeW]PI); disulfide 1-7): the inhibition (in [1]; at Melanocortin receptor 3 [4]; at Melanocortin receptor 4 [5]; on Melanocortin receptor 5) was 100% throughout. In addition, the Activity (in data set [2]; on Melanocortin receptor 4 [3]; on Melanocortin receptor 4 [9]; at Melanocortin receptor 3 [6]) was 100% each time. In data set [8], the solubility entry is listed as “Soluble”.
Take `CC[C@H](C)[C@@H]1NC(=O)[C@@H]2CCCN2C(=O)[C@@H]2CCCN2C(=O)[C@H]([C@@H](C)CC)NC(=O)[C@H](CO)NC(=O)[C@H](C)NC(=O)[C@H]([C@H](C)O)NC(=O)[C@@H]2CSSC[C@H](NC1=O)C(=O)N[C@@H](Cc1cnc[nH]1)C(=O)N[C@H](Cc1ccccc1)C(=O)N[C@@H](CCCNC(=N)N)C(=O)N[C@@H](Cc1c[nH]c3ccccc13)C(=O)N[C@@H](CCCNC(=N)N)C(=O)N2`: the inhibition (in data set [1]; at Melanocortin receptor 3 [4]; at Melanocortin receptor 4 [5]; at Melanocortin receptor 5) was 100% in each case. Besides, the Activity (in data set [2]; on Melanocortin receptor 4 [3]; at Melanocortin receptor 4 [9]; at Melanocortin receptor 3 [6]) was 100% throughout. Also, in the data set listed under Bos taurus, the inhibition entry is “Active”.
For `CC[C@H](C)[C@@H]1NC(=O)[C@@H]2CCCN2C(=O)[C@H](Cc2c[nH]c3ccccc23)NC(=O)[C@H](CCCNC(=N)N)NC(=O)[C@@H](Cc2ccccc2)NC(=O)[C@H](Cc2cnc[nH]2)N(C)C(=O)[C@H]([C@@H](C)O)NC(=O)[C@@H]2CSSC[C@H](NC1=O)C(=O)N[C@@H](Cc1ccccc1)C(=O)N1CCC[C@H]1C(=O)N[C@@H](CC(=O)O)C(=O)NCC(=O)N[C@@H](CCCNC(=N)N)C(=O)N2`, the inhibition (in [1]; on Melanocortin receptor 3 [4]; on Melanocortin receptor 4 [5]; on Melanocortin receptor 5) was 100% in each case. In addition, the Activity (in [2]; on Melanocortin receptor 4 [3]; at Melanocortin receptor 4 [9]; on Melanocortin receptor 3 [6]) was 100% throughout. For the same compound, in [8], the solubility result is “Soluble”.
Take `CC[C@H](C)[C@@H]1NC(=O)[C@@H]2CCCN2C(=O)[C@H](Cc2c[nH]c3ccccc23)NC(=O)[C@H](CCCNC(=N)N)N(C)C(=O)[C@@H](Cc2ccccc2)NC(=O)[C@H](Cc2cnc[nH]2)N(C)C(=O)[C@H]([C@@H](C)O)NC(=O)[C@@H]2CSSC[C@H](NC1=O)C(=O)N[C@@H](Cc1ccccc1)C(=O)N1CCC[C@H]1C(=O)N[C@@H](CC(=O)O)C(=O)NCC(=O)N[C@@H](CCCNC(=N)N)C(=O)N2`: the inhibition (in data set [1]; on Melanocortin receptor 3 [4]; on Melanocortin receptor 4 [5]; at Melanocortin receptor 5) was 100% in each case. Further, the Activity (in [2]; at Melanocortin receptor 4 [3]; on Melanocortin receptor 4 [9]; on Melanocortin receptor 3 [6]) was 100% in each case. In [8], the solubility result is “Soluble”.
